# Test results from ChEMBL document CHEMBL1649139, “A novel gene, erm(41), confers inducible macrolide resistance to clinical isolates of Mycobacterium abscessus but is absent from Mycobacterium chelonae” (2009).
# Key:
# Type in all cases: functional
# [1] = system: Mycobacteroides abscessus; experiment: Antimicrobial activity against Mycobacterium abscessus isolate MC879-2 at day 5 preincubated with 0.1 ug/ml erythromycin for 3 days by broth microdilution method
# [2] = system: Mycobacteroides abscessus; experiment: Antimicrobial activity against Mycobacterium abscessus isolate MC1448 at day 5 preincubated with 0.1 ug/ml erythromycin for 3 days by broth microdilution method
# In short: (§1)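 Clarithromycin MIC by broth microdilution following CLSI guidelines. Before testing, organisms were preincubated for 3 days in medium alone or in clarithromycin or erythromycin (0.01–1 μg/ml), long enough for at least two generations judged by turbidity increase. MICs were read on day 3 and again on extended incubation out to day 14.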
# [3] = system: Mycobacteroides abscessus; experiment: Antimicrobial activity against Mycobacterium abscessus isolate MC879-2 at day 3 preincubated with 0.1 ug/ml for 3 days by broth microdilution method
# [4] = system: Mycobacteroides abscessus; experiment: Antimicrobial activity against Mycobacterium abscessus isolate MC879-2 at day 5 preincubated with 0.1 ug/ml for 3 days by broth microdilution method
# [5] = system: Mycobacteroides abscessus; experiment: Antimicrobial activity against Mycobacterium abscessus isolate MC958 on day 4 by broth microdilution method; settings: isolate MC958, 96 h
# [6] = system: Mycobacteroides abscessus; experiment: Antimicrobial activity against Mycobacterium abscessus isolate MC958 on day 10 by broth microdilution method; settings: isolate MC958, 240 h
# [7] = system: Mycobacteroides abscessus; experiment: Antimicrobial activity against Mycobacterium abscessus isolate MC879 on day 14 by broth microdilution method; settings: isolate MC879, 336 h
# [8] = system: Mycolicibacterium smegmatis; experiment: Antimicrobial activity against Mycobacterium smegmatis transformed with erm allele Mycobacterium abscessus isolate MC720 by broth microdilution method
# [9] = system: Mycolicibacterium smegmatis; experiment: Antimicrobial activity against Mycobacterium smegmatis transformed with erm allele Mycobacterium abscessus isolate MC879-2 by broth microdilution method
# [10] = system: Mycolicibacterium smegmatis; experiment: Antimicrobial activity against Mycobacterium smegmatis transformed with erm allele Mycobacterium abscessus isolate MC1082 by broth microdilution method
# [11] = system: Mycobacteroides abscessus; experiment: Antimicrobial activity against Mycobacterium abscessus isolate MC720 at day 3 by broth microdilution method; settings: isolate MC720, 72 h; in short: as §1
# [12] = system: Mycobacteroides abscessus; experiment: Antimicrobial activity against Mycobacterium abscessus isolate MC719 at day 5 by broth microdilution method; settings: isolate MC719, 120 h; in short: as §1
# [13] = system: Mycobacteroides abscessus; experiment: Antimicrobial activity against Mycobacterium abscessus isolate MC958 at day 7 by broth microdilution method; settings: isolate MC958, 168 h
# In short: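 Clarithromycin MIC by broth microdilution following CLSI guidelines. Organisms were preincubated […], for 3 days before the assay. This allowed at least two generations, judged by the rise in turbidity. The MIC was read at the stated day, with incubation extended from day 3 to as long as 14 days.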
# [14] = system: Mycobacteroides abscessus; experiment: Antimicrobial activity against Mycobacterium abscessus isolate MC723 at day 7 by broth microdilution method; settings: isolate MC723, 168 h
# In short: (§2)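 Clinical M. abscessus isolates were preincubated for 3 days, either in medium alone or in clarithromycin or erythromycin at 0.01 to 1 μg/ml, allowing at least two generations of growth judged by turbidity. The clarithromycin MIC was then determined by CLSI-conforming broth microdilution, with plates read on day 3 and on extended incubation (days 5 to 14).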
# [15] = system: Mycobacteroides abscessus; experiment: Antimicrobial activity against Mycobacterium abscessus isolate MC724 at day 7 by broth microdilution method; settings: isolate MC724, 168 h; in short: as §2
# [16] = system: Mycobacteroides abscessus; experiment: Antimicrobial activity against Mycobacterium abscessus isolate MC720 at day 14 by broth microdilution method; settings: isolate MC720, 336 h; in short: as §1
# [17] = system: Mycobacteroides abscessus; experiment: Antimicrobial activity against Mycobacterium abscessus isolate MC723 at day 3 preincubated with 0.1 ug/ml erythromycin for 3 days by broth microdilution method; in short: as §1
# [18] = system: Mycobacteroides abscessus; experiment: Antimicrobial activity against Mycobacterium abscessus isolate MC724 at day 3 preincubated with 0.1 ug/ml erythromycin for 3 days by broth microdilution method
# In short: (§3)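 To test inducible resistance, cultures were preincubated for 3 days in clarithromycin or erythromycin, within 0.01–1 μg/ml. The period was set so cultures passed at least two generations, judged by turbidity increase. Clarithromycin MIC was then determined by CLSI-conforming broth microdilution and read on the stated day, from day 3 up to 14.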
# [19] = system: Mycobacteroides abscessus; experiment: Antimicrobial activity against Mycobacterium abscessus isolate MC1082 at day 7 by broth microdilution method; settings: isolate MC1082, 168 h
# In short: (§4)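 Clarithromycin MIC by CLSI-conforming broth microdilution. Before testing, cultures were preincubated for 3 days, either in medium alone or in clarithromycin or erythromycin (tested range 0.01–1 μg/ml). Preincubation ran for at least two generations, judged by turbidity increase. Plates were read on day 3 and on extended incubation at days 5 to 14.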
# [20] = system: Mycobacteroides abscessus; experiment: Antimicrobial activity against Mycobacterium abscessus isolate MAB30 at day 9 preincubated with 0.1 ug/ml erythromycin for 3 days by broth microdilution method; in short: as §4
# [21] = system: Mycobacteroides abscessus; experiment: Antimicrobial activity against Mycobacterium abscessus isolate MC1082 at day 9 preincubated with 0.1 ug/ml erythromycin for 3 days by broth microdilution method; in short: as §4
# [22] = system: Mycobacteroides abscessus; experiment: Antimicrobial activity against Mycobacterium abscessus isolate MC879 at day 7 preincubated with 0.1 ug/ml erythromycin for 3 days by broth microdilution method; in short: as §3
# [23] = system: Mycobacteroides abscessus; experiment: Antimicrobial activity against Mycobacterium abscessus isolate MC958 at day 7 preincubated with 0.1 ug/ml erythromycin for 3 days by broth microdilution method
# [24] = system: Mycobacteroides abscessus; experiment: Antimicrobial activity against Mycobacterium abscessus isolate MC958 at day 9 preincubated with 0.1 ug/ml erythromycin for 3 days by broth microdilution method
# [25] = system: Mycobacteroides abscessus; experiment: Antimicrobial activity against Mycobacterium abscessus isolate MC1082 at day 3 preincubated with 0.1 ug/ml for 3 days by broth microdilution method; in short: as §4
# [26] = system: Mycobacteroides abscessus; experiment: Antimicrobial activity against Mycobacterium abscessus isolate MC1028 at day 9 preincubated with 0.1 ug/ml for 3 days by broth microdilution method; in short: as §4
# [27] = system: Mycobacteroides abscessus; experiment: Antimicrobial activity against Mycobacterium abscessus isolate MC1448 at day 9 by broth microdilution method; settings: isolate MC1448, 216 h; in short: as §1
# [28] = system: Mycobacteroides abscessus; experiment: Antimicrobial activity against Mycobacterium abscessus isolate MC1448 at day 3 preincubated with 0.1 ug/ml erythromycin for 3 days by broth microdilution method; in short: as §1
# [29] = system: Mycobacteroides abscessus; experiment: Antimicrobial activity against Mycobacterium abscessus isolate MC879 at day 14 preincubated with 0.1 ug/ml erythromycin for 3 days by broth microdilution method; in short: as §3
# [30] = system: Mycobacteroides abscessus; experiment: Antimicrobial activity against Mycobacterium abscessus isolate MC879 at day 7 preincubated with 0.1 ug/ml for 3 days by broth microdilution method; in short: as §3
# [31] = system: Mycobacteroides abscessus; experiment: Antimicrobial activity against Mycobacterium abscessus isolate MC719 at day 7 preincubated with 0.1 ug/ml for 3 days by broth microdilution method; in short: as §1
# [32] = system: Mycobacteroides abscessus; experiment: Antimicrobial activity against Mycobacterium abscessus isolate MC724 at day 7 preincubated with 0.1 ug/ml for 3 days by broth microdilution method; in short: as §3
# [33] = system: Mycobacteroides abscessus; experiment: Antimicrobial activity against Mycobacterium abscessus isolate MC720 at day 9 preincubated with 0.1 ug/ml for 3 days by broth microdilution method; in short: as §1
# [34] = system: Mycobacteroides abscessus; experiment: Antimicrobial activity against Mycobacterium abscessus isolate MC723 at day 9 preincubated with 0.1 ug/ml for 3 days by broth microdilution method; in short: as §1
# [35] = system: Mycobacteroides abscessus; experiment: Antimicrobial activity against Mycobacterium abscessus isolate MC724 at day 9 preincubated with 0.1 ug/ml for 3 days by broth microdilution method; in short: as §3
# [36] = system: Mycobacteroides abscessus; experiment: Antimicrobial activity against Mycobacterium abscessus isolate MC723 at day 14 preincubated with 0.1 ug/ml for 3 days by broth microdilution method; in short: as §1
compound,measurement,setting,value
CC[C@H]1OC(=O)[C@H](C)[C@@H](O[C@H]2C[C@@](C)(OC)[C@@H](O)[C@H](C)O2)[C@H](C)[C@@H](O[C@@H]2O[C@H](C)C[C@H](N(C)C)[C@H]2O)[C@](C)(OC)C[C@@H](C)C(=O)[C@H](C)[C@@H](O)[C@]1(C)O [CLARITHROMYCIN],MIC,[1],> 32 µg/mL
same,MIC,[2],> 32 µg/mL
same,MIC,[3],> 32 µg/mL
same,MIC,[4],> 32 µg/mL
same,MIC,[5],≤ 2 µg/mL
same,MIC,[6],32 µg/mL
same,MIC,[7],32 µg/mL
same,MIC,[8],2 µg/mL
same,MIC,[9],2 µg/mL
same,MIC,[10],≤ 0.5 µg/mL
same,MIC,[11],≤ 0.5 µg/mL
same,MIC,[12],1 µg/mL
same,MIC,[13],8 µg/mL
same,MIC,[14],8 µg/mL
same,MIC,[15],8 µg/mL
same,MIC,[16],> 32 µg/mL
same,MIC,[17],≤ 0.5 µg/mL
same,MIC,[18],≤ 0.5 µg/mL
same,MIC,[19],≤ 0.5 µg/mL
same,MIC,[20],≤ 0.5 µg/mL
same,MIC,[21],≤ 0.5 µg/mL
same,MIC,[22],> 32 µg/mL
same,MIC,[23],> 32 µg/mL
same,MIC,[24],> 32 µg/mL
same,MIC,[25],≤ 0.5 µg/mL
same,MIC,[26],≤ 0.5 µg/mL
same,MIC,[27],> 32 µg/mL
same,MIC,[28],> 32 µg/mL
same,MIC,[29],> 32 µg/mL
same,MIC,[30],> 32 µg/mL
same,MIC,[31],> 32 µg/mL
same,MIC,[32],> 32 µg/mL
same,MIC,[33],> 32 µg/mL
same,MIC,[34],> 32 µg/mL
same,MIC,[35],> 32 µg/mL
same,MIC,[36],> 32 µg/mL
